Test results as given in ChEMBL document CHEMBL3259617, “Design, synthesis, and biological evaluation of (e)-3,4-dihydroxystyryl aralkyl sulfones and sulfoxides as novel multifunctional neuroprotective agents” (J Med Chem, 2014).
Active and inactive are the calls of the source. The calls are words filed in the database; no cut-off is given here.

Test system: Radical scavenging activity
Experiment: Antioxidant activity assessed as DPPH free radical scavenging effect after 30 mins by spectrophotometric analysis
Type: functional
Conditions: not given
In short: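 Compounds and DPPH both in ethanol; equal volumes of test solution and 0.2 mM DPPH solution mixed; control was ethanol plus DPPH. Tested over 1−50 μM. Inhibition % = (A₀ − A_c)/A₀ × 100; IC50 by linear regression. Triplicate wells, three independent runs; vitamin C as reference.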

Row | Structure (SMILES) | IC50 [µM]
1 | CC(C)(C)c1ccc(C[S+]([O-])/C=C/c2ccc(O)c(O)c2)cc1 (stereo unspecified) | 9.9
2 | O=S(=O)(/C=C/c1ccc(O)c(O)c1)CCCc1ccccc1 | 9.9
3 | O=S(=O)(/C=C/c1ccc(O)c(O)c1)Cc1ccccc1 | 8.1
4 | [O-][S+](/C=C/c1ccc(O)c(O)c1)CCc1ccccc1 (stereo unspecified) | 11.6
5 | COc1ccc(CS(=O)(=O)/C=C/c2ccc(O)c(O)c2)cc1 | 9.1
6 | [O-][S+](/C=C/c1ccc(O)c(O)c1)Cc1ccccc1 (stereo unspecified) | 14.7
7 | O=S(=O)(/C=C/c1ccc(O)c(O)c1)Cc1ccc(Cl)cc1 | 8.8

Continued, values first:

Row | IC50 [µM] | Structure (SMILES)
8 | 10.5 | O=S(=O)(/C=C/c1ccc(O)c(O)c1)CCc1ccccc1
9 | 14.4 | [O-][S+](/C=C/c1ccc(O)c(O)c1)CCCc1ccccc1 (stereo unspecified)
10 | 7.8 | [O-][S+](/C=C/c1ccc(O)c(O)c1)Cc1ccc(C(F)(F)F)cc1 (stereo unspecified)
11 | 11.5 | COc1ccc(C[S+]([O-])/C=C/c2ccc(O)c(O)c2)cc1 (stereo unspecified)
12 | 9.5 | CC(C)(C)c1ccc(CS(=O)(=O)/C=C/c2ccc(O)c(O)c2)cc1
13 | 16.2 | [O-][S+](/C=C/c1ccc(O)c(O)c1)CCCCc1ccccc1 (stereo unspecified)
14 | 5.8 | O=S(=O)(/C=C/c1ccc(O)c(O)c1)Cc1ccc(C(F)(F)F)cc1
15 | 8.1 | [O-][S+](/C=C/c1ccc(O)c(O)c1)Cc1ccc(Cl)cc1 (stereo unspecified)
16 | 17.2 | O=S(=O)(/C=C/c1ccc(O)c(O)c1)CCCCc1ccccc1

Test system: PC-12
Experiment: Neuroprotective activity against H2O2-induced damage in rat PC12 cells assessed as cell viability at 5 uM preincubated for 3 hrs followed by H2O2 challenge measured after 5 hrs by MTT assay
Type: functional, cell-based
Conditions: not given
In short: (§1)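 PC12 cells in high-glucose DMEM with 10% FBS, 5% horse serum and antibiotics, 37 °C, 5% CO₂, seeded at 4 × 10⁵ cells mL⁻¹. Pretreated 3 h with compounds (DMSO, diluted in medium), then challenged with H₂O₂ at final 500 μM for 5 h. MTT absorbance at 570 nm; viability relative to untreated cells (100%); mean ± SD, n = 3.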

Row | Structure (SMILES) | Activity
17 | CC(C)(C)c1ccc(C[S+]([O-])/C=C/c2ccc(O)c(O)c2)cc1 (stereo unspecified) | Active
18 | O=S(=O)(/C=C/c1ccc(O)c(O)c1)CCc1ccccc1 | Active
19 | [O-][S+](/C=C/c1ccc(O)c(O)c1)CCCc1ccccc1 (stereo unspecified) | Active
20 | O=S(=O)(/C=C/c1ccc(O)c(O)c1)CCCc1ccccc1 | Active
21 | [O-][S+](/C=C/c1ccc(O)c(O)c1)Cc1ccc(C(F)(F)F)cc1 (stereo unspecified) | Active
22 | COc1ccc(C[S+]([O-])/C=C/c2ccc(O)c(O)c2)cc1 (stereo unspecified) | Active
23 | CC(C)(C)c1ccc(CS(=O)(=O)/C=C/c2ccc(O)c(O)c2)cc1 | Active
24 | O=S(=O)(/C=C/c1ccc(O)c(O)c1)Cc1ccccc1 | Active
25 | O=C(/C=C/c1ccc(O)c(O)c1)OCCc1ccccc1 | Active
26 | O=S(=O)(/C=C/c1ccc(O)c(O)c1)Cc1ccc(C(F)(F)F)cc1 | Active
27 | COc1ccc(CS(=O)(=O)/C=C/c2ccc(O)c(O)c2)cc1 | Active
28 | [O-][S+](/C=C/c1ccc(O)c(O)c1)Cc1ccccc1 (stereo unspecified) | Active
29 | [O-][S+](/C=C/c1ccc(O)c(O)c1)Cc1ccc(Cl)cc1 (stereo unspecified) | Active
30 | O=S(=O)(/C=C/c1ccc(O)c(O)c1)Cc1ccc(Cl)cc1 | Active

Test system: PC-12
Experiment: Neuroprotective activity against H2O2-induced damage in rat PC12 cells assessed as cell viability at 2.5 uM preincubated for 3 hrs followed by H2O2 challenge measured after 5 hrs by MTT assay
Type: functional, cell-based
Conditions: not given
In short: as §1

Row | Structure (SMILES) | Activity
31 | O=S(=O)(/C=C/c1ccc(O)c(O)c1)CCCc1ccccc1 | Active
32 | CC(C)(C)c1ccc(CS(=O)(=O)/C=C/c2ccc(O)c(O)c2)cc1 | Active
33 | O=C(/C=C/c1ccc(O)c(O)c1)OCCc1ccccc1 | Active

Test system: PC-12
Experiment: Neuroprotective activity against 6-OHDA-induced damage in rat PC12 cells assessed as cell viability at 40 uM preincubated for 3 hrs followed by 6-OHDA challenge measured after 48 hrs by MTT assay
Type: functional, cell-based
Conditions: not given
In short: (§2)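 PC12 cells grown in high-glucose DMEM with 10% FBS, 5% horse serum and penicillin/streptomycin, 5% CO₂, 37 °C. Seeded at 4 × 10⁵ cells mL⁻¹. Compounds (DMSO stock diluted in medium) applied for 3 h, then 6-OHDA at final 400 μM for 48 h. MTT read at 570 nm; viability given as % of untreated cells; mean ± SD, n = 3.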

Row | Structure (SMILES) | Activity
34 | CC(C)(C)c1ccc(C[S+]([O-])/C=C/c2ccc(O)c(O)c2)cc1 (stereo unspecified) | inactive
35 | O=S(=O)(/C=C/c1ccc(O)c(O)c1)CCc1ccccc1 | Active
36 | [O-][S+](/C=C/c1ccc(O)c(O)c1)CCCc1ccccc1 (stereo unspecified) | Active
37 | O=S(=O)(/C=C/c1ccc(O)c(O)c1)CCCc1ccccc1 | Active
38 | [O-][S+](/C=C/c1ccc(O)c(O)c1)Cc1ccc(C(F)(F)F)cc1 (stereo unspecified) | Active
39 | COc1ccc(C[S+]([O-])/C=C/c2ccc(O)c(O)c2)cc1 (stereo unspecified) | Active
40 | CC(C)(C)c1ccc(CS(=O)(=O)/C=C/c2ccc(O)c(O)c2)cc1 | inactive
41 | O=S(=O)(/C=C/c1ccc(O)c(O)c1)Cc1ccccc1 | Active
42 | O=C(/C=C/c1ccc(O)c(O)c1)OCCc1ccccc1 | Active
43 | [O-][S+](/C=C/c1ccc(O)c(O)c1)CCCCc1ccccc1 (stereo unspecified) | Active
44 | [O-][S+](/C=C/c1ccc(O)c(O)c1)CCc1ccccc1 (stereo unspecified) | Active
45 | O=S(=O)(/C=C/c1ccc(O)c(O)c1)Cc1ccc(C(F)(F)F)cc1 | Active
46 | COc1ccc(CS(=O)(=O)/C=C/c2ccc(O)c(O)c2)cc1 | Active
47 | [O-][S+](/C=C/c1ccc(O)c(O)c1)Cc1ccccc1 (stereo unspecified) | Active
48 | [O-][S+](/C=C/c1ccc(O)c(O)c1)Cc1ccc(Cl)cc1 (stereo unspecified) | Active
49 | O=S(=O)(/C=C/c1ccc(O)c(O)c1)Cc1ccc(Cl)cc1 | Active
50 | O=S(=O)(/C=C/c1ccc(O)c(O)c1)CCCCc1ccccc1 | Active

Test system: PC-12
Experiment: Neuroprotective activity against 6-OHDA-induced damage in rat PC12 cells assessed as cell viability at 5 to 10 uM preincubated for 3 hrs followed by 6-OHDA challenge measured after 48 hrs by MTT assay
Type: functional, cell-based
Conditions: not given
In short: as §2

Row | Structure (SMILES) | Activity
51 | O=C(/C=C/c1ccc(O)c(O)c1)OCCc1ccccc1 | Active
52 | [O-][S+](/C=C/c1ccc(O)c(O)c1)CCc1ccccc1 (stereo unspecified) | Active
53 | O=S(=O)(/C=C/c1ccc(O)c(O)c1)Cc1ccc(C(F)(F)F)cc1 | Active

Test system: not listed separately
Experiment: Antineuroinflammatory activity in mouse BV2 cells assessed as inhibition of LPS-induced nitric oxide production preincubated for 3 hrs followed by LPS challenge measured after 24 hrs by Griess assay
Type: functional, cell-based
Conditions: BV-2
In short: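 BV2 microglia grown in high-glucose DMEM with 10% FBS and penicillin/streptomycin, 5% CO₂, 37 °C. Seeded at 4 × 10⁵ cells mL⁻¹. Compounds in DMSO, diluted in medium, added for 3 h before LPS (final 100 nM). Nitrite in medium read with an NO assay kit at 540 nm after 24 h. Inhibition calculated against the LPS-only and normal controls. IC50 obtained by linear regression.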

Row | Structure (SMILES) | IC50 [µM]
54 | CC(C)(C)c1ccc(C[S+]([O-])/C=C/c2ccc(O)c(O)c2)cc1 (stereo unspecified) | 9.3
55 | O=S(=O)(/C=C/c1ccc(O)c(O)c1)CCCc1ccccc1 | 10.5
56 | O=S(=O)(/C=C/c1ccc(O)c(O)c1)Cc1ccccc1 | 11.6
57 | [O-][S+](/C=C/c1ccc(O)c(O)c1)CCc1ccccc1 (stereo unspecified) | 42.6
58 | COc1ccc(CS(=O)(=O)/C=C/c2ccc(O)c(O)c2)cc1 | 11.9
59 | [O-][S+](/C=C/c1ccc(O)c(O)c1)Cc1ccccc1 (stereo unspecified) | 50.3
60 | O=S(=O)(/C=C/c1ccc(O)c(O)c1)Cc1ccc(Cl)cc1 | 11.7

Further lines, results first:

Row | IC50 [µM] | Structure (SMILES)
61 | 30.6 | O=S(=O)(/C=C/c1ccc(O)c(O)c1)CCc1ccccc1
62 | 28.6 | [O-][S+](/C=C/c1ccc(O)c(O)c1)CCCc1ccccc1 (stereo unspecified)
63 | 15.5 | [O-][S+](/C=C/c1ccc(O)c(O)c1)Cc1ccc(C(F)(F)F)cc1 (stereo unspecified)
64 | 33 | COc1ccc(C[S+]([O-])/C=C/c2ccc(O)c(O)c2)cc1 (stereo unspecified)
65 | 12.6 | CC(C)(C)c1ccc(CS(=O)(=O)/C=C/c2ccc(O)c(O)c2)cc1
66 | 36.8 | [O-][S+](/C=C/c1ccc(O)c(O)c1)CCCCc1ccccc1 (stereo unspecified)
67 | 15.9 | O=S(=O)(/C=C/c1ccc(O)c(O)c1)Cc1ccc(C(F)(F)F)cc1
68 | 14 | [O-][S+](/C=C/c1ccc(O)c(O)c1)Cc1ccc(Cl)cc1 (stereo unspecified)
69 | 19.8 | O=S(=O)(/C=C/c1ccc(O)c(O)c1)CCCCc1ccccc1

Test system: not listed separately
Experiment: Cytotoxicity against mouse BV2 cells assessed as cell viability by MTT assay
Type: cell-based, BV-2
Set-up: concentration or dose not given beside the values
Conditions: read-out: Activity

Row | Structure (SMILES) | viability [%]
70 | CC(C)(C)c1ccc(C[S+]([O-])/C=C/c2ccc(O)c(O)c2)cc1 (stereo unspecified) | > 90
71 | O=S(=O)(/C=C/c1ccc(O)c(O)c1)CCc1ccccc1 | > 90
72 | [O-][S+](/C=C/c1ccc(O)c(O)c1)CCCc1ccccc1 (stereo unspecified) | > 90
73 | O=S(=O)(/C=C/c1ccc(O)c(O)c1)CCCc1ccccc1 | > 90
74 | [O-][S+](/C=C/c1ccc(O)c(O)c1)Cc1ccc(C(F)(F)F)cc1 (stereo unspecified) | > 90
75 | COc1ccc(C[S+]([O-])/C=C/c2ccc(O)c(O)c2)cc1 (stereo unspecified) | > 90
76 | CC(C)(C)c1ccc(CS(=O)(=O)/C=C/c2ccc(O)c(O)c2)cc1 | > 90
77 | O=S(=O)(/C=C/c1ccc(O)c(O)c1)Cc1ccccc1 | > 90
78 | [O-][S+](/C=C/c1ccc(O)c(O)c1)CCCCc1ccccc1 (stereo unspecified) | > 90
79 | [O-][S+](/C=C/c1ccc(O)c(O)c1)CCc1ccccc1 (stereo unspecified) | > 90
80 | O=S(=O)(/C=C/c1ccc(O)c(O)c1)Cc1ccc(C(F)(F)F)cc1 | > 90
81 | COc1ccc(CS(=O)(=O)/C=C/c2ccc(O)c(O)c2)cc1 | > 90
82 | [O-][S+](/C=C/c1ccc(O)c(O)c1)Cc1ccccc1 (stereo unspecified) | > 90
83 | [O-][S+](/C=C/c1ccc(O)c(O)c1)Cc1ccc(Cl)cc1 (stereo unspecified) | > 90
84 | O=S(=O)(/C=C/c1ccc(O)c(O)c1)Cc1ccc(Cl)cc1 | > 90
85 | O=S(=O)(/C=C/c1ccc(O)c(O)c1)CCCCc1ccccc1 | > 90

Test system: not listed separately
Experiment: Permeability of the compound at 5 mg/mL after 18 hrs by PAMPA
Type: physicochemical
Conditions: read-out: permeability

Row | Structure (SMILES) | Papp at 18 h, 5 mg/mL [×10⁻⁶ cm/s]
86 | CC(C)(C)c1ccc(C[S+]([O-])/C=C/c2ccc(O)c(O)c2)cc1 (stereo unspecified) | 5.8
87 | O=S(=O)(/C=C/c1ccc(O)c(O)c1)CCCc1ccccc1 | 4.1
88 | O=S(=O)(/C=C/c1ccc(O)c(O)c1)Cc1ccccc1 | 10.1
89 | [O-][S+](/C=C/c1ccc(O)c(O)c1)CCc1ccccc1 (stereo unspecified) | 5
90 | COc1ccc(CS(=O)(=O)/C=C/c2ccc(O)c(O)c2)cc1 | 6.4
91 | [O-][S+](/C=C/c1ccc(O)c(O)c1)Cc1ccccc1 (stereo unspecified) | 4.9
92 | O=S(=O)(/C=C/c1ccc(O)c(O)c1)Cc1ccc(Cl)cc1 | 3.3

More lines, now with the values ahead:

Row | Papp at 18 h, 5 mg/mL [×10⁻⁶ cm/s] | Structure (SMILES)
93 | 5.7 | O=S(=O)(/C=C/c1ccc(O)c(O)c1)CCc1ccccc1
94 | 9.1 | [O-][S+](/C=C/c1ccc(O)c(O)c1)CCCc1ccccc1 (stereo unspecified)
95 | 4.2 | [O-][S+](/C=C/c1ccc(O)c(O)c1)Cc1ccc(C(F)(F)F)cc1 (stereo unspecified)
96 | 4.3 | COc1ccc(C[S+]([O-])/C=C/c2ccc(O)c(O)c2)cc1 (stereo unspecified)
97 | 4.7 | CC(C)(C)c1ccc(CS(=O)(=O)/C=C/c2ccc(O)c(O)c2)cc1
98 | 4.5 | [O-][S+](/C=C/c1ccc(O)c(O)c1)CCCCc1ccccc1 (stereo unspecified)
99 | 4.3 | O=S(=O)(/C=C/c1ccc(O)c(O)c1)Cc1ccc(C(F)(F)F)cc1
100 | 4.1 | [O-][S+](/C=C/c1ccc(O)c(O)c1)Cc1ccc(Cl)cc1 (stereo unspecified)
101 | 4.1 | O=S(=O)(/C=C/c1ccc(O)c(O)c1)CCCCc1ccccc1
